The target of experiment [1] is T1, CLC-0 E166C mutant (E127/K519) (Torpedo marmorata, UniProt P21564, C212S/E166C).
T1 sequence (P21564 1-805 E166C/C212S): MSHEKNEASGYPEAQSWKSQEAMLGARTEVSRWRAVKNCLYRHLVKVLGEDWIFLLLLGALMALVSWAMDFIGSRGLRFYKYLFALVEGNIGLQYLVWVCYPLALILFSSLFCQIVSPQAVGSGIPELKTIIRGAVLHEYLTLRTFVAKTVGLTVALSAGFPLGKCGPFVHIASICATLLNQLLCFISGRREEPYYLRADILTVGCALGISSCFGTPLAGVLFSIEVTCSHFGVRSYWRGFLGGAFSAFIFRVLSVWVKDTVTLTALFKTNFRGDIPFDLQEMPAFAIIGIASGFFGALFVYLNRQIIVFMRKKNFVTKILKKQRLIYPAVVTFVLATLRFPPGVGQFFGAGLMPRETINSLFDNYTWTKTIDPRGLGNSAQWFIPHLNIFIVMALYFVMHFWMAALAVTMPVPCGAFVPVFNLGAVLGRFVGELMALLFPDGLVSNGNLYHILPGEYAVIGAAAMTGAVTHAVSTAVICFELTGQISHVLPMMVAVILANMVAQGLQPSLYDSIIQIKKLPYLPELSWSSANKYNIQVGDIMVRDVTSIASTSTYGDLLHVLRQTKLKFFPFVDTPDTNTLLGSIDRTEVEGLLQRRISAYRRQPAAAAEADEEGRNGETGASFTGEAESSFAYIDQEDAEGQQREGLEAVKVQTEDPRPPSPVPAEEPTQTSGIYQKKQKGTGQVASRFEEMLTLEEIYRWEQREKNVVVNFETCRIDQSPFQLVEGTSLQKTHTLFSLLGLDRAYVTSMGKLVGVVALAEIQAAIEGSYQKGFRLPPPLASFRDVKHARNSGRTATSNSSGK
The class given is cell-based. The settings on record: for IC50: read-out: Apparent affinity (K1/2). Summed up:
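CLC-0 mutants in the C212S background were transfected into HEK293 cells with lipofectamine and recorded 1–3 d later as excised inside-out patches. Both sides held 130 mM NaCl, 5 mM MgCl2, 10 mM HEPES and 1 mM EGTA, pH 7.4. CPA was perfused continuously onto the cytoplasmic face. Steady-state current over the last 10 ms was normalized to bracketing blocker-free controls and fitted to a Langmuir function for K1/2. Values are mean ± SEM of ~4–6 patches.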

Experiment [2] addresses T2, CLC-0 E166A mutant (Torpedo marmorata, UniProt P21564, C212S/E166A).
T2 sequence (P21564 1-805 E166A/C212S): T1 sequence (P21564 1-805 E166C/C212S) with C166A
The class given is cell-based. As to conditions: for IC50: read-out: Apparent affinity (K1/2). Summed up: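 HEK293 cells expressed C212S-background CLC-0 mutants and were recorded 1–3 d post-transfection as inside-out patches in symmetrical 130 mM NaCl, 10 mM HEPES, pH 7.4. CPA, fatty acids or alkyl sulfates flowed continuously on the cytoplasmic side. C10–C12 compounds were diluted into bath solution from 10 mM DMSO stocks. Test steps ran from +80 to −160 mV after a +80 mV prepulse. Steady-state current was normalized to the mean of pre- and post-blocker controls, and a Langmuir K1/2 was taken at each voltage from ~4–6 patches.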

Where a chain is given by its changes, count along the chain named. Read-outs that look alike come from different tables or passages of the source.

As to `O=C(O)COc1ccc(Cl)cc1` [CPA, p-chlorophenoxy acetate], the block of current in experiment [1] (0.3 mM CPA, −160 mV) is recorded as above 90%; in experiment [2] (10 μM), around 50%. Besides, the IC50 in experiment [1] (−40 mV) was determined as 581 ± 94 µM; in experiment [1] (−60 mV), 349 ± 15 µM; in experiment [1] (−80 mV), 186 ± 7 µM; in experiment [1] (−100 mV), 104 ± 3 µM; in experiment [1] (−120 mV), 61 ± 2 µM; in experiment [1] (−140 mV) it was 38 ± 1 µM. The IC50 in experiment [1] (−160 mV) is 26 ± 1 µM; in experiment [2] (−40 mV), 337 ± 19 µM; in experiment [2] (−60 mV), 162 ± 9 µM; in experiment [2] (−80 mV), 82 ± 4 µM; in experiment [2] (−100 mV) it was 46 ± 2 µM; in experiment [2] (−120 mV) it was 25 ± 2 µM. Moreover, the IC50 worked out at 15 ± 1 µM in experiment [2] (−140 mV) and 10 ± 1 µM in experiment [2] (−160 mV). Further, the apparent koff in experiment [1] (−160 mV) is 17.2 s⁻¹. Moreover, the apparent kon in experiment [1] (−160 mV) was found to be 630000 M⁻¹ s⁻¹. For the same molecule, the inhibition of current in experiment [2] (300 μM CPA, −160 mV) is around 95%. Moreover, the “saturated value of 1/τ of current inhibition” value in experiment [2] (voltage step +80 to −160 mV) stood at 1561 s⁻¹.
Consider `CCCCCCCC(=O)O` [octanoate], for which the IC50 in experiment [1] (−40 mV) came to 88.5 ± 17.1 µM; in experiment [1] (−60 mV), 43.1 ± 6.4 µM; in experiment [1] (−80 mV), 20.7 ± 3.4 µM; in experiment [1] (−100 mV), 10.2 ± 1.8 µM; in experiment [1] (−120 mV), 5.6 ± 1.1 µM; in experiment [1] (−140 mV), 3.5 ± 0.8 µM. Moreover, the IC50 in experiment [1] (−160 mV) turned out to be 2 ± 0.5 µM; in experiment [2] (−40 mV), 64.3 ± 3.7 µM; in experiment [2] (−60 mV), 29.7 ± 1.4 µM; in experiment [2] (−80 mV) it was 15.7 ± 0.7 µM; in experiment [2] (−100 mV), 8.2 ± 0.2 µM; in experiment [2] (−120 mV) it was 4.7 ± 0.2 µM. The results for the IC50 in experiment [2] (−140 mV) and in experiment [2] (−160 mV) were 2.8 ± 0.2 µM and 1.9 ± 0.1 µM, respectively. Moreover, in experiment [2] (−140 mV (Fig. 10 C)), the “K1/2 (range in words)” value is recorded as “low μM range”.
